Key:
[1] = test system: A549; assay: Cytotoxicity against human A549 cells by sulforhodamine B method; assay type: functional, cell-based
[2] = test system: CAKI-1; assay: Cytotoxicity against human Caki1 cells by sulforhodamine B method; assay type: functional, cell-based
[3] = test system: PANC-1; assay: Cytotoxicity against human PANC1 cells by sulforhodamine B method; assay type: functional, cell-based
[4] = test system: OVCAR-3; assay: Cytotoxicity against human OVCAR-3 cells by sulforhodamine B method; assay type: functional, cell-based
[5] = test system: HCT-116; assay: Cytotoxicity against human HCT116 cells by sulforhodamine B method; assay type: functional, cell-based
[6] = test system: PC-3; assay: Cytotoxicity against human PC3 cells by sulforhodamine B method; assay type: functional, cell-based
[7] = test system: SNB-19; assay: Cytotoxicity against human SNB19 cells by sulforhodamine B method; assay type: functional, cell-based
[8] = test system: MDA-MB-231; assay: Cytotoxicity against human MDA-MB-231 cells by sulforhodamine B method; assay type: functional, cell-based
[9] = test system: SK-MEL-28; assay: Cytotoxicity against human SK-MEL-28 cells by sulforhodamine B method; assay type: functional, cell-based
[10] = test system: HeLa; assay: Cell cycle arrest in human HeLa cells assessed as accumulation at S phase at 500 nM after 24 hrs using propidium iodide staining by flow cytometry relative to control; assay type: functional
Outline: (§1)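 HeLa cells exposed 24 h to compound (50–500 nM range) or left untreated, then washed and harvested. DNA was stained with propidium iodide and cell-cycle phase distribution measured by flow cytometry.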

[11] = test system: HeLa; assay: Induction of apoptosis in human HeLa cells at 300 nM after 24 hrs using propidium iodide/annexin V staining by flow cytometry relative to control; assay type: functional
Outline: (§2)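 Annexin V/PI apoptosis assay: HeLa cells given compound (50–500 nM, 24 h) or no treatment, then co-stained with FITC-annexin V and propidium iodide. Phosphatidylserine externalization was scored by flow cytometry, with early apoptotic (annexin V-positive) and late apoptotic quadrants read separately.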

[12] = test system: HeLa; assay: Induction of apoptosis in human HeLa cells at 50 nM after 24 hrs using propidium iodide/annexin V staining by flow cytometry relative to control; assay type: functional; outline: as §2
[13] = test system: HeLa; assay: Cell cycle arrest in human HeLa cells assessed as accumulation at S phase at 300 nM after 24 hrs using propidium iodide staining by flow cytometry relative to control; assay type: functional; outline: as §1
[14] = test system: HeLa; assay: Cell cycle arrest in human HeLa cells assessed as accumulation at S phase at 50 nM after 24 hrs using propidium iodide staining by flow cytometry relative to control; assay type: functional; outline: as §1
[15] = test system: HeLa; assay: Cell cycle arrest in human HeLa cells assessed as accumulation at G2/M phase at 200 nM after 24 hrs using propidium iodide staining by flow cytometry relative to control; assay type: functional; outline: as §1
[16] = test system: HeLa; assay: Cell cycle arrest in human HeLa cells assessed as accumulation at G2/M phase at 100 nM after 24 hrs using propidium iodide staining by flow cytometry relative to control; assay type: functional; outline: as §1
[17] = test system: HeLa; assay: Cell cycle arrest in human HeLa cells assessed as accumulation at S phase at 200 nM after 24 hrs using propidium iodide staining by flow cytometry relative to control; assay type: functional; outline: as §1
[18] = test system: HeLa; assay: Cell cycle arrest in human HeLa cells assessed as accumulation at G2/M phase at 50 nM after 24 hrs using propidium iodide staining by flow cytometry relative to control; assay type: functional; outline: as §1
[19] = test system: HeLa; assay: Cell cycle arrest in human HeLa cells assessed as accumulation at G1 phase at 200 nM after 24 hrs using propidium iodide staining by flow cytometry relative to control; assay type: functional; outline: as §1
[20] = test system: HeLa; assay: Cell cycle arrest in human HeLa cells assessed as accumulation at G2/M phase at 300 nM after 24 hrs using propidium iodide staining by flow cytometry relative to control; assay type: functional; outline: as §1
[21] = test system: HeLa; assay: Induction of apoptosis in human HeLa cells at 200 nM after 24 hrs using propidium iodide/annexin V staining by flow cytometry relative to control; assay type: functional; outline: as §2
[22] = test system: HeLa; assay: Cell cycle arrest in human HeLa cells assessed as accumulation at G1 phase at 50 nM after 24 hrs using propidium iodide staining by flow cytometry relative to control; assay type: functional; outline: as §1
[23] = test system: HeLa; assay: Cell cycle arrest in human HeLa cells assessed as accumulation at G1 phase at 300 nM after 24 hrs using propidium iodide staining by flow cytometry relative to control; assay type: functional; outline: as §1
[24] = test system: HeLa; assay: Induction of apoptosis in human HeLa cells at 500 nM after 24 hrs using propidium iodide/annexin V staining by flow cytometry relative to control; assay type: functional; outline: as §2
[25] = test system: HeLa; assay: Cell cycle arrest in human HeLa cells assessed as accumulation at S phase at 100 nM after 24 hrs using propidium iodide staining by flow cytometry relative to control; assay type: functional; outline: as §1
[26] = test system: HeLa; assay: Cell cycle arrest in human HeLa cells assessed as accumulation at G1 phase at 500 nM after 24 hrs using propidium iodide staining by flow cytometry relative to control; assay type: functional; outline: as §1
[27] = test system: HeLa; assay: Cell cycle arrest in human HeLa cells assessed as accumulation at G2/M phase at 500 nM after 24 hrs using propidium iodide staining by flow cytometry relative to control; assay type: functional; outline: as §1
[28] = test system: HeLa; assay: Cell cycle arrest in human HeLa cells assessed as accumulation at G1 phase at 100 nM after 24 hrs using propidium iodide staining by flow cytometry relative to control; assay type: functional; outline: as §1
[29] = test system: HeLa; assay: Induction of apoptosis in human HeLa cells at 100 nM after 24 hrs using propidium iodide/annexin V staining by flow cytometry relative to control; assay type: functional; outline: as §2

| Structure (SMILES) | IC50 [1] | IC50 [2] | IC50 [3] | IC50 [4] | IC50 [5] | IC50 [6] | IC50 [7] | IC50 [8] | IC50 [9] | also measured |
| --- | --- | --- | --- | --- | --- | --- | --- | --- | --- | --- |
| COc1cc2cc(-c3ccccc3)nc(N)c2cc1OC | 129 nM | 590 nM | 670 nM | 270 nM | 520 nM | 580 nM | 710 nM | 440 nM | 750 nM | – |
| COc1cccc(-c2cc3cc(C)ccc3c(N)n2)c1 | 107 nM | 690 nM | 1280 nM | 470 nM | 590 nM | 1190 nM | 750 nM | 570 nM | 720 nM | – |
| Cc1ccc2c(N)nc(-c3ccccc3C)cc2c1 | 162 nM | – | – | – | – | – | – | – | – | – |
| COc1cccc(-c2cc3ccc(C)cc3c(N)n2)c1 | 447 nM | 140 nM | 470 nM | 240 nM | 210 nM | 420 nM | 480 nM | 170 nM | 410 nM | – |
| Cc1ccc2c(N)nc(-c3c(C)cccc3C)cc2c1 | 380 nM | 120 nM | 210 nM | 160 nM | 170 nM | 240 nM | 240 nM | 140 nM | 230 nM | – |
| Cc1ccccc1-c1cc2c(N(C)C)cccc2c(N)n1 | > 10000 nM | > 10000 nM | > 10000 nM | > 10000 nM | > 10000 nM | > 10000 nM | > 10000 nM | > 10000 nM | > 10000 nM | – |
| Cc1ccc2c(N)nc(-c3ccc4c(c3)OCO4)cc2c1 | 141 nM | 110 nM | 220 nM | 160 nM | 160 nM | 190 nM | 230 nM | 130 nM | 220 nM | – |
| COc1cc2cc(-c3ccccc3C)nc(N)c2cc1OC | 437 nM | 670 nM | 830 nM | 380 nM | 780 nM | 1250 nM | 560 nM | 540 nM | 910 nM | – |
| COc1ccc(-c2cc3cc(C)ccc3c(N)n2)cc1OC | 562 nM | 510 nM | 1750 nM | 570 nM | 850 nM | 2690 nM | 2150 nM | 660 nM | 1410 nM | – |
| CN(C)c1cccc2c(N)nc(-c3ccccc3)cc12 | > 10000 nM | > 10000 nM | > 10000 nM | > 10000 nM | > 10000 nM | > 10000 nM | > 10000 nM | > 10000 nM | > 10000 nM | – |
| Cc1cccc(-c2cc3cc(C)ccc3c(N)n2)c1 | 182 nM | 160 nM | 200 nM | 150 nM | 180 nM | 220 nM | 210 nM | 150 nM | 250 nM | – |
| COc1ccc(-c2cc3c(N(C)C)cccc3c(N)n2)cc1OC | > 10000 nM | > 10000 nM | > 10000 nM | > 10000 nM | > 10000 nM | > 10000 nM | > 10000 nM | > 10000 nM | > 10000 nM | – |
| COc1ccc(-c2cc3cc(C)ccc3c(N)n2)c(C)c1 | 170 nM | 120 nM | 240 nM | 170 nM | 170 nM | 250 nM | 280 nM | 150 nM | 290 nM | – |
| Cc1ccc2cc(-c3ccccc3C)nc(N)c2c1 | 53.7 nM | 140 nM | 200 nM | 100 nM | 120 nM | 260 nM | 160 nM | 75 nM | 180 nM | – |
| COc1cc(OC)cc(-c2cc3cc(OC)c(OC)cc3c(N)n2)c1 | 282 nM | 540 nM | 700 nM | 190 nM | 770 nM | 720 nM | 400 nM | 400 nM | 690 nM | – |
| COc1cccc(-c2cc3cc(OC)c(OC)cc3c(N)n2)c1 | 759 nM | 170 nM | 190 nM | 74 nM | 160 nM | 180 nM | 220 nM | 140 nM | 230 nM | Activity [10]: 4.77%; Activity [11]: 9.78%; Activity [12]: 5.92%; Activity [13]: 6.6%; Activity [14]: 15.37%; Activity [15]: 73.06%; Activity [16]: 48.59%; Activity [17]: 11.36%; Activity [18]: 35.8%; Activity [19]: 15.58%; Activity [20]: 83.14%; Activity [21]: 8.8%; Activity [22]: 48.83%; Activity [23]: 10.26%; Activity [24]: 12.52%; Activity [25]: 16.12%; Activity [26]: 8.25%; Activity [27]: 86.98%; Activity [28]: 35.29%; Activity [29]: 6.14% |
